Measured values as given in ChEMBL document CHEMBL1155498, “Glycine amides as PPARalpha agonists” (Bioorg Med Chem Lett, 2010).
Converted amounts (≈) assume the structure as drawn. Each block holds one compound with its values, some of them ahead of it.

Experiments:
[1] = target: T1, Peroxisome proliferator-activated receptor alpha (Homo sapiens, UniProt Q07869); experiment: Agonist activity at Gal4-fused human PPARalpha; assay type: functional
T1 sequence (Q07869 whole entry): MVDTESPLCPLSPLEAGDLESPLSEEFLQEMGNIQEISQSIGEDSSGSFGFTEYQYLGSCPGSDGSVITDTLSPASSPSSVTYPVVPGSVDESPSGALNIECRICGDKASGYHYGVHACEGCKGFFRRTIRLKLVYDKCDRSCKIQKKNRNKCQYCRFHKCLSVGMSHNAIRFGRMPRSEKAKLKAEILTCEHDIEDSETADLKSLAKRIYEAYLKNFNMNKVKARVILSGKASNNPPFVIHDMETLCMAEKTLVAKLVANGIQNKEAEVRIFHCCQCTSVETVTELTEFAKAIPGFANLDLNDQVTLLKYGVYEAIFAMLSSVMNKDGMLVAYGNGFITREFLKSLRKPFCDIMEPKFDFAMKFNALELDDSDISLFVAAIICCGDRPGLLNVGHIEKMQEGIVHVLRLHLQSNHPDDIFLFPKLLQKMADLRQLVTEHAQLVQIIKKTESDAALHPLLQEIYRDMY

Mus musculus [2] = experiment: Increase in total cholesterol level in human ApoA1 transgenic mouse at 2 mg/kg, po for 7 days (RVb = 29 %); assay type: functional
In short: (§1)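 Male transgenic hAPO-A1 C57BL/6 mice, n = 10 per dose. Dosed orally once daily for 7 d at 0.6, 2 or 6 mg/kg in Solutol HS15 + ethanol + 0.9% brine (1+1+8), 10 ml/kg. Serum triglycerides and total cholesterol measured photometrically against vehicle control. Total cholesterol serves as a surrogate for HDL.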

[3] = target: T2, Peroxisome proliferator-activated receptor alpha (Mus musculus, UniProt P23204); experiment: Agonist activity at Gal4-fused mouse PPARalpha; assay type: functional
T2 sequence (P23204 whole entry): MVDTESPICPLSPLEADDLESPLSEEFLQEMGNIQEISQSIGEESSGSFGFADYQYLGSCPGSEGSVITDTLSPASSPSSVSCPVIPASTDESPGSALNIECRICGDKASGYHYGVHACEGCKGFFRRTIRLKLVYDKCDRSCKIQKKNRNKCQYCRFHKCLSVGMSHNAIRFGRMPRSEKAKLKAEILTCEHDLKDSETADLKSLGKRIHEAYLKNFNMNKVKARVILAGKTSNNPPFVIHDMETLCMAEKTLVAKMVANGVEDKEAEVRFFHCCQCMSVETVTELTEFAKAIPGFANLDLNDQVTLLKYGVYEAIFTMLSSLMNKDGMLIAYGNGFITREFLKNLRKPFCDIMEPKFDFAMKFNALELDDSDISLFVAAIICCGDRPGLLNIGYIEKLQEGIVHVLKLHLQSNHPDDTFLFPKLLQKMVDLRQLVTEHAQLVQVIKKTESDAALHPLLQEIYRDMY

[4] = AUC in NMRI mouse at 10 mg/kg, po; assay type: ADME, organism-based; set-up: dose 10 mg/kg, route oral; conditions: plasma
In short: (§2)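 Male NMRI mice (n = 3) dosed orally at 10 mg/kg as a suspension in 20% PEG 400 (5 ml/kg). Plasma sampled at 7 time points up to 6 h. Concentrations dose-normalised to 1 mg/kg. Bioavailability taken against an iv arm (3 mg/kg, 20% PEG400, n = 3).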

[5] = target: T3, Peroxisome proliferator-activated receptor delta (Mus musculus, UniProt P35396); experiment: Agonist activity at Gal4-fused mouse PPARdelta; assay type: functional
T3 sequence (P35396 whole entry): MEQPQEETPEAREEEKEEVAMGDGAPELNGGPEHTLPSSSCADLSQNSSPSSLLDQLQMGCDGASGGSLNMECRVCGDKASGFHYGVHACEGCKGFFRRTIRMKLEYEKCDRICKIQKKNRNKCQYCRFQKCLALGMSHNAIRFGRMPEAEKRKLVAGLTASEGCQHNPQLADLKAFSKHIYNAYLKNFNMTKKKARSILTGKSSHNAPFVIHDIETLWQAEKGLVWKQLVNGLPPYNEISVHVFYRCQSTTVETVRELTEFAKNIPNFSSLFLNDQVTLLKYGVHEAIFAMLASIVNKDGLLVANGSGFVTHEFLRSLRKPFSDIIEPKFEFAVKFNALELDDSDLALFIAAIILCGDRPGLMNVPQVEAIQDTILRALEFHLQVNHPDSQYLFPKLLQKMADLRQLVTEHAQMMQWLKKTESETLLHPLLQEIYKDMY

Mus musculus [6] = experiment: Reduction in triglyceride level in human ApoA1 transgenic mouse at 0.6 mg/kg, po for 7 days relative to control; assay type: functional; set-up: scale not given: the % may be the effect or the level left; in short: as §1
Mus musculus [7] = experiment: Reduction in triglyceride level in human ApoA1 transgenic mouse at 2 mg/kg, po for 7 days relative to control; assay type: functional; set-up: scale not given: the % may be the effect or the level left; in short: as §1
[8] = Aqueous solubility of the compound; assay type: physicochemical
[9] = Oral bioavailability in NMRI mouse at 10 mg/kg; assay type: ADME, organism-based; conditions: in vivo; in short: as §2
[10] = target: T4, Peroxisome proliferator-activated receptor gamma (Mus musculus, UniProt P37238); experiment: Agonist activity at Gal4-fused mouse PPARgamma; assay type: functional
T4 sequence (P37238 whole entry): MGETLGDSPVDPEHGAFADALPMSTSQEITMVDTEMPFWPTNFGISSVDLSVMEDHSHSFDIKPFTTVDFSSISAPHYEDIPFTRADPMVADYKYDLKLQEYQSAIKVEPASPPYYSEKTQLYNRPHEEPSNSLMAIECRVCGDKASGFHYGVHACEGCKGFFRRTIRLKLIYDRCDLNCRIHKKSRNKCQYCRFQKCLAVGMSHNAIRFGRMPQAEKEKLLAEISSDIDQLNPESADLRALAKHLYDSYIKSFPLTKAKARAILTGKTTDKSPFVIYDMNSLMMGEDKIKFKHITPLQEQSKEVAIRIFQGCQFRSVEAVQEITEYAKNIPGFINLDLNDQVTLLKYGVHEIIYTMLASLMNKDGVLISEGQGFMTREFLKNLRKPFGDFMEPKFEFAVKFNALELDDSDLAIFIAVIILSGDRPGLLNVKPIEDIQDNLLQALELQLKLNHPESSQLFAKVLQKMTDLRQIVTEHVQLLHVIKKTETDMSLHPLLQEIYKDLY

[11] = target: T5, Peroxisome proliferator-activated receptor gamma (Homo sapiens, UniProt P37231); experiment: Agonist activity at Gal4-fused human PPARgamma
T5 sequence (P37231 whole entry): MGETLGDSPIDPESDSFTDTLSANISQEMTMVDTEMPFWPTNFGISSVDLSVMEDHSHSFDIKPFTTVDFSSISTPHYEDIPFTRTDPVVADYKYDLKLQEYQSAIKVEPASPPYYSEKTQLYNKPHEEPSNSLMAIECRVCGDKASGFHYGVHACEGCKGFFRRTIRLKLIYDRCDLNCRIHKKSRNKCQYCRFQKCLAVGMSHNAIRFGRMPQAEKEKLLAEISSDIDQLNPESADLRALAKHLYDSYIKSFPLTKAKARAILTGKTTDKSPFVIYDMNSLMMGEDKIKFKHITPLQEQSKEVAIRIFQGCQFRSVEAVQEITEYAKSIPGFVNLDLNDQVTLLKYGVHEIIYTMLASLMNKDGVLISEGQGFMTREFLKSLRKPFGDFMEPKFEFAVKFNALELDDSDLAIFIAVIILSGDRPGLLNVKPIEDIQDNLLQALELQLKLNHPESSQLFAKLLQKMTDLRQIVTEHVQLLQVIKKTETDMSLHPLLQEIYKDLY

Albumin = Albumin (Homo sapiens, UniProt P02768); experiment: Binding affinity to human serum albumin; assay type: ADME; conditions: isolated protein
[12] = Clearance in NMRI mouse at 3 mg/kg, iv; assay type: ADME, organism-based; set-up: dose 3 mg/kg, route intravenous; conditions: in vivo
In short: (§3)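 Male NMRI mice (n = 3) given 3 mg/kg iv in 20% PEG400. Plasma concentration–time profile followed over about 6 h. Concentrations dose-normalised to 1 mg/kg.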

[13] = Half life in NMRI mouse at 3 mg/kg, iv; assay type: ADME, organism-based; set-up: dose 3 mg/kg, route intravenous; conditions: in vivo; in short: as §3
Mus musculus [14] = experiment: Increase in total cholesterol level in human ApoA1 transgenic mouse at 6 mg/kg, po for 7 days (RVb = 29 %); assay type: functional; in short: as §1
[15] = target: T6, Peroxisome proliferator-activated receptor delta (Homo sapiens, UniProt Q03181); experiment: Agonist activity at Gal4-fused human PPARdelta; assay type: functional
T6 sequence (Q03181 whole entry): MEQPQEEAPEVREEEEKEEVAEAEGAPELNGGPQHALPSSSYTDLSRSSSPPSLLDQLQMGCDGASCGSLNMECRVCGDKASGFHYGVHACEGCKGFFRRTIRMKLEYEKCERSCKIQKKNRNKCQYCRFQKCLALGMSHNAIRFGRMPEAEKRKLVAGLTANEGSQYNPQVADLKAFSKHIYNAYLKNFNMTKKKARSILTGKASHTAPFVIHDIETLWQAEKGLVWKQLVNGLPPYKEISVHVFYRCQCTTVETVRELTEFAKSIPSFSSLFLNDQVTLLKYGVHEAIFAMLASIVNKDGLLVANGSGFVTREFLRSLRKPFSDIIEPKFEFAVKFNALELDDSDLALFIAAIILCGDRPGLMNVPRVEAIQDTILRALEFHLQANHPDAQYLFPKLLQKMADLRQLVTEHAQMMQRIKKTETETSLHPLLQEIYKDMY

[16] = Tmax in NMRI mouse at 10 mg/kg, po; assay type: ADME, organism-based; set-up: dose 10 mg/kg, route oral; conditions: in vivo; in short: as §2
Mus musculus [17] = experiment: Increase in total cholesterol level in human ApoA1 transgenic mouse at 0.6 mg/kg, po for 7 days (RVb = 29 %); assay type: functional; in short: as §1

Sequence of Albumin (P02768 whole entry): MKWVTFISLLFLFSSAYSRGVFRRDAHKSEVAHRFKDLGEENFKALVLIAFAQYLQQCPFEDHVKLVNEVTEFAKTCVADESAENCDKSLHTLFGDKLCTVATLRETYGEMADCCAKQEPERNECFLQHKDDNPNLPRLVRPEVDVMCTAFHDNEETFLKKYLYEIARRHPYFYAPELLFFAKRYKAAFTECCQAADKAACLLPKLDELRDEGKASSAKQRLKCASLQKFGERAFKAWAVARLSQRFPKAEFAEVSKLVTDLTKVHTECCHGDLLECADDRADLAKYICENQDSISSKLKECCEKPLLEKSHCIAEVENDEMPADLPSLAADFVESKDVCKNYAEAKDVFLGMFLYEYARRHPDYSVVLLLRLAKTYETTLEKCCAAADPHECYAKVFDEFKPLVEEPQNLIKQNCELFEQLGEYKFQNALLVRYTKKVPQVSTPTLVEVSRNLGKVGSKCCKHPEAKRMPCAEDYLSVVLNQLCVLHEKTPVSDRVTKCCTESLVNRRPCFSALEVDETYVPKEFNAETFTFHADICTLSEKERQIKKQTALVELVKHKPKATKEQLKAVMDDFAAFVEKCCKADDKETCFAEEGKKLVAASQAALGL

Compound: CCCCCCCN(CC(=O)Nc1ccc(C)cc1C)Cc1ccc(OC(C)(C)C(=O)O)cc1
- EC50 [1]: > 25000 nM

Compound: COc1ccc(CN(CC(=O)Nc2ccc(C)cc2C)Cc2ccc(OC(C)(C)C(=O)O)cc2)cc1
- EC50 [1]: 900 nM

Compound: COc1ccc(OC)c(NC(=O)CN(Cc2ccc(OC(C)(C)C(=O)O)cc2)Cc2ccco2)c1
- EC50 [1]: 300 nM

Compound: Cc1ccc(NC(=O)CN(Cc2ccc(OC(C)(C)C(=O)O)cc2)Cc2cccs2)c(C)c1
- EC50 [1]: 700 nM

Compound: Cc1ccc(NC(=O)CN(Cc2ccc(OC(C)(C)C(=O)O)cc2)Cc2ccco2)c(C)c1
- Activity (Mus musculus [2]): 74%
- EC50 [3]: 20 nM
- AUC [4]: 370 ng·h/mL
- EC50 [5]: 2000 nM
- Activity (Mus musculus [6]): -3%
- Activity (Mus musculus [7]): -20%
- solubility [8]: 500 µg/mL (≈ 1110 µM)
- bioavailability [9]: 20%
- EC50 [10]: 300 nM
- EC50 [11]: 800 nM
- Activity (Albumin): 10 µM
- clearance [12]: 89.2 mL/min/kg
- EC50 [1]: 20 nM
- half-life [13]: 2 h
- Activity (Mus musculus [14]): 91%
- EC50 [15]: 6000 nM
- Tmax [16]: 0.5 h
- Activity (Mus musculus [17]): 58%

Compound: Cc1ccc(NC(=O)CN(Cc2ccccc2)Cc2ccc(OC(C)(C)C(=O)O)cc2)c(C)c1
- EC50 [1]: 1000 nM

Compound: CCCN(CC(=O)Nc1ccc(C)cc1C)Cc1ccc(OC(C)(C)C(=O)O)cc1
- EC50 [1]: 1000 nM

Compound: CCCCN(CC(=O)Nc1ccc(C)cc1C)Cc1ccc(OC(C)(C)C(=O)O)cc1
- EC50 [1]: 10000 nM

Compound: CCCCCCCN(CCc1ccc(SC(C)(C)C(=O)O)cc1)C(=O)Nc1ccc(F)cc1F [GSK-9578]
- EC50 [3]: 10 nM
- EC50 [5]: 2000 nM
- solubility [8]: 100 µg/mL (≈ 203 µM)
- EC50 [10]: 2500 nM
- Activity (Albumin): 1.3 µM
- EC50 [15]: 2000 nM

Now from value to compound:

- EC50 [1]: 7000 nM
Compound: CC(C)(Oc1ccc(CN(CC(=O)NCc2ccccc2Cl)Cc2ccco2)cc1)C(=O)O

- EC50 [1]: 2000 nM
Compound: Cc1ccccc1NC(=O)CN(Cc1ccc(OC(C)(C)C(=O)O)cc1)Cc1ccco1

- EC50 [1]: 600 nM
Compound: Cc1ccc(C)c(NC(=O)CN(Cc2ccc(OC(C)(C)C(=O)O)cc2)Cc2ccco2)c1

- EC50 [1]: 3000 nM
Compound: COc1cccc(NC(=O)CN(Cc2ccc(OC(C)(C)C(=O)O)cc2)Cc2ccco2)c1

- EC50 [1]: 1500 nM
Compound: CC(C)(Oc1ccc(CN(CC(=O)Nc2ccc(F)cc2F)Cc2ccco2)cc1)C(=O)O

- EC50 [1]: > 25000 nM
Compound: CC(C)(Oc1ccc(CN(CC(=O)Nc2ccccn2)Cc2ccco2)cc1)C(=O)O

- EC50 [1]: 13000 nM
Compound: CC(C)(Oc1ccc(CN(CC(=O)NCc2ccccc2)Cc2ccco2)cc1)C(=O)O
